Rows were chosen to be rich in hits. Some 4.4% of all compounds tested hit in one or more screens of this group.
HSF-1 act – HSF-1 activators, primary screen, NIH3T3-HGL cells, MG132 stress, luminescence, single point; NIH3T3-HGL HSF-1 luciferase reporter, 8 h; 100% = twice DMSO control signal; activation, % at 9 µM; 300,000 compounds, 1.7% hits;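 active = mean replicate activation of at least 50% with a set share of replicates each reaching 50%; inconclusive = only one of those two conditions met; inactive = mean below 50% and too few replicates reaching it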
HSF1 inhib – HSF1 inhibitors in luciferase reporter cells, primary screen, cell-based, NIH3T3, luminescence. NIH3T3-HGL HSE-luciferase, MG132-induced, luminescence 8 h; stronger effect = lower value. activity change, negative = inhibition, % at 7.5 µM (by protocol). 300,000 compounds, 0.77% hits;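 active = more than half of replicate wells show activity change below -50%, luminescence cut by over half; inconclusive = some wells, but at most half, below -50%; inactive = no replicate well below -50%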;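 note: luciferase reports HSF-1 transcriptional activity via heat shock element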
HIF activator – HIF pathway transcriptional activators, primary screen, cell-based, U2OS HRE-luciferase, luminescence. 300,000 compounds, 0.32% hits. U2OS HRE-luciferase reporter; normalized: DMSO 0%, desferrioxamine 100%. activation, % at 7.5 µM (by protocol). AID 1910, 2009;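 active = mean activation of at least 10% of the iron chelator positive control signal, with at least half of replicates also reaching 10%; inconclusive = mean and replicate majority disagree about reaching 10%; inactive = mean and most replicates under 10%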
Calb FLC – C. albicans growth inhibition with fluconazole, primary screen, CaCi-2 strain, Alamar Blue fluorescence. C. albicans CaCi-2 + fluconazole, 48 h. growth inhibition, % (no concentration beside the values). 300,000 compounds, 0.57% hits. AID 1979, 2009;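 active = growth inhibition above about 58% in most replicates, limit read from the data, passing the limit was not always enough; inconclusive = exactly half the replicates above a set limit; inactive = most replicates below a set limit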;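 note: all wells also contain fluconazole at 8 µg/ml as a sub-toxic cotreatment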
T cruzi repl – inhibitors of intracellular T. cruzi growth, primary screen, luminescence, NIH3T3 host cells. 300,000 compounds, 1.4% hits. T. cruzi beta-gal in NIH3T3, 90 h. inhibition, % (no concentration beside the values). AID 1885, 2009;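 active = mean inhibition across valid replicates above about 55%, limit read from the data; inconclusive = mean below that limit but half or more replicates reach it; inactive = mean below it, under half of replicates reach it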;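 note: signal also drops with host cell toxicity which is not excluded here; higher percent means less beta-gal luminescence so fewer parasites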
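Test system: β-gal T. cruzi (Tulahuen C4) inside NIH/3T3 cells / Quantity: 5,000 cells/well / Measured by: luminescence from GalScreen with 0.05% NP40, read after 60 min / Medium: DMEM plus 2% FBS / Measure: parasite load inhibition, % / Reagent: Tulahuen C4 trypomastigotes, 5000/well / Schedule: co-culture of at least 90 h after 3 h attachment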
Hits are given with their value; – = inactive; ? = inconclusive; · = no result given.

SMILES | HSF-1 act | HSF1 inhib | HIF activator | Calb FLC | T cruzi repl
CC(OC(=O)c1cc(S(=O)(=O)N(C)C)ccc1N1CCCC1)C(=O)NCc1ccccc1 (stereo unspecified) | – | – | – | – | –
COc1ccc(CCn2c(-c3cc([N+](=O)[O-])cc([N+](=O)[O-])c3)nc3nc4ccccc4nc32)cc1OC | – | – | – | – | 62
Cc1ccc(NC(=S)c2ccncc2)c(C)c1 | – | – | – | – | –
O=C(Nc1ccc2c(c1)OCO2)C1CCCCN1S(=O)(=O)c1ccccc1 (stereo unspecified) | – | – | – | – | –
CCc1ccc(/C=C2/SC(=S)N(CCCC(=O)Nc3ccccc3C(=O)O)C2=O)cc1 | – | – | – | 86.3 | –
Cc1cc(C)c(S(=O)(=O)NC2CC3CCC2C3)c(C)c1 (stereo unspecified) | – | – | – | – | –
Cc1sc2ncnc(N3CCC(C(=O)N(C)CC(=O)Nc4ccc(Cl)c(C(F)(F)F)c4)CC3)c2c1C | – | – | – | – | 58
Cc1ccc(C2C(C#N)=C(N)Oc3cc(C)oc(=O)c32)o1 (stereo unspecified) | – | – | – | – | –
CCn1c(C)nc2cc(C(=O)N/N=C/c3cccc(OC)c3O)ccc21 | – | – | – | 108 | –
Cc1ccc2c(c1)C1CN(C)CCC1N2Sc1ccccc1[N+](=O)[O-] (stereo unspecified) | – | – | – | 96.9 | –
Oc1cccc(C(Nc2nccs2)c2ccc3cccnc3c2O)c1 (stereo unspecified) | – | – | 35.2 | 102.8 | 91.6
CC1=NNC(=O)/C1=C\c1cn(-c2ccccc2)nc1-c1ccc(F)cc1 | 146.1 | – | – | – | –
O=C(NCCO)C1CCN(C(=O)c2ccc(-c3ccccc3)cc2)CC1 | – | – | – | – | –
O=C(c1ccccc1F)N1CCN(c2cnn(-c3cccc(Cl)c3)c(=O)c2Cl)CC1 | – | – | – | – | –
CCC(=O)Nc1ccc(NC(=O)c2ccc3ccccc3c2)cc1 | – | – | – | – | –
CCCCn1c(N)c(Sc2ccc(C)cc2)c(=O)[nH]c1=O | – | – | – | – | –
CCC1CN(S(=O)(=O)c2ccc3c(c2)NC(=O)CC(=O)N3)c2cc(Cl)ccc2O1 (stereo unspecified) | – | – | – | – | –
O=C(Nc1nccs1)c1ccc(-c2ccccc2Cl)o1 | 61 | – | – | ? | –
O=[N+]([O-])c1ccc(N2CCN(C(=S)NCc3ccc(Cl)cc3)CC2)cc1 | – | – | – | – | 57
COc1ccccc1C1=NN(C(=S)Nc2ccccc2)C(c2ccco2)C1 (stereo unspecified) | 52.2 | – | – | – | –
Cc1noc2ncnc(Sc3ccc(Cl)cc3)c12 | 72 | – | – | 86 | –
CCc1nccn1Cc1cc(C=O)ccc1OC | – | – | – | – | –
O=C(NCCc1c[nH]c2ccccc12)c1cc([N+](=O)[O-])cc([N+](=O)[O-])c1 | – | – | – | – | 68.6
Cc1ccc(C)c2[nH]c(=O)c(CCNC(=O)C(C)(C)C)cc12 | – | -85.8 | – | – | –
COc1ccc(C(=O)N2CCOC23CCN(c2ncccn2)CC3)cc1 | – | – | – | – | –
SMILES | HSF-1 act | HSF1 inhib | HIF activator | Calb FLC | T cruzi repl
CCCCCCCCCCOC(=O)Cn1c(COc2ccc(Cl)cc2)[n+](C)c2ccccc21 | – | – | – | ? | –
N#CCc1nn(-c2ccccc2)c2ncnc(N)c12 | – | -60 | – | – | –
CSc1ccccc1NC(=S)NCc1ccc(Cl)cc1 | 64 | – | – | – | –
CCOC(=O)C(C)n1cnc2c(nnn2-c2cccc(Cl)c2)c1=O (stereo unspecified) | – | – | – | – | –
COc1cccc(NC(=O)CN(C)C(=O)c2ccc(-c3ccccc3Cl)o2)c1 | – | – | – | – | –
COc1ccc(/C(C)=N/Nc2cccc(C(=O)O)c2)cc1OC | – | – | – | – | –
CCCOc1ccc(CNC(=S)N/N=C/c2ccc([N+](=O)[O-])cc2)cc1 | – | – | – | – | 61
COCC1COS(=O)(=O)NC1(C)C (stereo unspecified) | – | – | – | – | –
COc1ccc(C(=O)/C=C/Nc2c(C)n(C)n(-c3ccccc3)c2=O)c(OC)c1 | – | – | – | – | –
C=CCNC(=S)N/N=C/c1ccc(-c2ccc(Cl)cc2Cl)o1 | – | – | – | – | 60
O=C(CCn1c(=S)oc2ccccc21)NCCC1=CCCCC1 | – | – | – | – | –

Screening data from PubChem BioAssay.
